The source of these data is ChEMBL document CHEMBL4346670, “Discovery of Novel Janus Kinase (JAK) and Histone Deacetylase (HDAC) Dual Inhibitors for the Treatment of Hematological Malignancies” (J Med Chem, 2019).

For orientation: inhibition means the change of the read-out against control, counted positive when it falls. Usually MRT last stands for a mean duration of stay, worked out from the concentration-time curve.

The target of data set [1] is cAMP-dependent protein kinase catalytic subunit PRKX (Homo sapiens) (UniProt P51817). Kind of data set: Inhibition of recombinant human PRKX at 20 nM using Ulight-RRRSLLE as substrate measured after 30 mins by LANCE method relative to control. (In general: TR-FRET usually uses a lanthanide donor and a delayed reading to cut background.)
cAMP-dependent protein kinase catalytic subunit PRKX (Homo sapiens), sequence (P51817 whole entry): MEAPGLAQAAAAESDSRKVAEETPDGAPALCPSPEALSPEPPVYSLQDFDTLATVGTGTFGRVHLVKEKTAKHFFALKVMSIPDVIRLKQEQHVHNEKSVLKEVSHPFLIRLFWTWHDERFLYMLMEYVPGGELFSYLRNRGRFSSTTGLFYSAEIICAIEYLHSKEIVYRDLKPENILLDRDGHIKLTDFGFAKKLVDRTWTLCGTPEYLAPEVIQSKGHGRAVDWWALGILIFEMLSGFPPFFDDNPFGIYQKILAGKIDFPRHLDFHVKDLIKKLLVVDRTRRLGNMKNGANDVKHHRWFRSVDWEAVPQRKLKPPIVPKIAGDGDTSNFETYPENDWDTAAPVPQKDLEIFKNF
A short description of data set [2]: MRT (0 to t) in CD1(ICR) mouse at 1 mg/kg, ip by LC-MS/MS analysis. To be noted: in vivo. The format is ADME, organism-based.
Data set [3] addresses Ribosomal protein S6 kinase alpha-4 (Homo sapiens) (UniProt O75676). Kind of data set: Inhibition of recombinant human MSK2 at 20 nM using biotinyl-beta […] AAAARARTSSFAEPG after 15 mins by HTRF method relative to control.
The target of data set [4] is Serine/threonine-protein kinase DCLK1 (Homo sapiens) (UniProt O15075). Put plainly: Inhibition of recombinant human DCAMKL1 at 200 nM using CREBtide as substrate measured after 60 mins by LANCE method relative to control. The method in brief:
(§1)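 Single-concentration screen within an 85-kinase panel run by a contract lab, with each compound tested at 20 nM and 200 nM. Human recombinant enzymes were used. Activity was quantified as phosphorylation of a peptide substrate read by LANCE time-resolved detection, and inhibition was expressed relative to control, using the same format as the JAK assay.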

The target in data set [5] is Testis-specific serine/threonine-protein kinase 1 (Homo sapiens) (UniProt Q9BXA7). Put plainly: Inhibition of recombinant human TSSK1 at 20 nM using Ulight-RRRSLLE as substrate measured after 60 mins by LANCE method relative to control.
Testis-specific serine/threonine-protein kinase 1 (Homo sapiens), sequence (Q9BXA7 whole entry): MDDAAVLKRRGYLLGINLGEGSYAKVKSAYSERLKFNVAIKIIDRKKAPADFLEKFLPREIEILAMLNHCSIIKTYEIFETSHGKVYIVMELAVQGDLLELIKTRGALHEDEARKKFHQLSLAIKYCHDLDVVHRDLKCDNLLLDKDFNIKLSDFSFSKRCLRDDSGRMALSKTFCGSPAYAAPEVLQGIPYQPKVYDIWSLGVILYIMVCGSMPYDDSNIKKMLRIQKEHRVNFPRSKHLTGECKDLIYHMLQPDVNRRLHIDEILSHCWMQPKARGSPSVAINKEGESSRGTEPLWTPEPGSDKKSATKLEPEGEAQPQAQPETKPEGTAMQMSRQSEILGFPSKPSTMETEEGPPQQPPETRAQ
Data set [6] deals with Vascular endothelial growth factor receptor 3 (Homo sapiens) (UniProt P35916). Kind of data set: Inhibition of recombinant human FLT4 at 20 nM using Ulight-CAGAGAIETDKEYYTVKD as substrate measured after 90 mins by LANCE method relative to control. The method in brief: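 Part of an 85-kinase selectivity panel run by a contract lab. The test compound was screened at 20 nM and 200 nM against human recombinant kinases. Activity was quantified as phosphorylation of a ULight-labelled peptide substrate, read by LANCE detection. Percent inhibition was taken relative to control. The method is the same one used for JAKs.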
Vascular endothelial growth factor receptor 3 (Homo sapiens), sequence (P35916 whole entry): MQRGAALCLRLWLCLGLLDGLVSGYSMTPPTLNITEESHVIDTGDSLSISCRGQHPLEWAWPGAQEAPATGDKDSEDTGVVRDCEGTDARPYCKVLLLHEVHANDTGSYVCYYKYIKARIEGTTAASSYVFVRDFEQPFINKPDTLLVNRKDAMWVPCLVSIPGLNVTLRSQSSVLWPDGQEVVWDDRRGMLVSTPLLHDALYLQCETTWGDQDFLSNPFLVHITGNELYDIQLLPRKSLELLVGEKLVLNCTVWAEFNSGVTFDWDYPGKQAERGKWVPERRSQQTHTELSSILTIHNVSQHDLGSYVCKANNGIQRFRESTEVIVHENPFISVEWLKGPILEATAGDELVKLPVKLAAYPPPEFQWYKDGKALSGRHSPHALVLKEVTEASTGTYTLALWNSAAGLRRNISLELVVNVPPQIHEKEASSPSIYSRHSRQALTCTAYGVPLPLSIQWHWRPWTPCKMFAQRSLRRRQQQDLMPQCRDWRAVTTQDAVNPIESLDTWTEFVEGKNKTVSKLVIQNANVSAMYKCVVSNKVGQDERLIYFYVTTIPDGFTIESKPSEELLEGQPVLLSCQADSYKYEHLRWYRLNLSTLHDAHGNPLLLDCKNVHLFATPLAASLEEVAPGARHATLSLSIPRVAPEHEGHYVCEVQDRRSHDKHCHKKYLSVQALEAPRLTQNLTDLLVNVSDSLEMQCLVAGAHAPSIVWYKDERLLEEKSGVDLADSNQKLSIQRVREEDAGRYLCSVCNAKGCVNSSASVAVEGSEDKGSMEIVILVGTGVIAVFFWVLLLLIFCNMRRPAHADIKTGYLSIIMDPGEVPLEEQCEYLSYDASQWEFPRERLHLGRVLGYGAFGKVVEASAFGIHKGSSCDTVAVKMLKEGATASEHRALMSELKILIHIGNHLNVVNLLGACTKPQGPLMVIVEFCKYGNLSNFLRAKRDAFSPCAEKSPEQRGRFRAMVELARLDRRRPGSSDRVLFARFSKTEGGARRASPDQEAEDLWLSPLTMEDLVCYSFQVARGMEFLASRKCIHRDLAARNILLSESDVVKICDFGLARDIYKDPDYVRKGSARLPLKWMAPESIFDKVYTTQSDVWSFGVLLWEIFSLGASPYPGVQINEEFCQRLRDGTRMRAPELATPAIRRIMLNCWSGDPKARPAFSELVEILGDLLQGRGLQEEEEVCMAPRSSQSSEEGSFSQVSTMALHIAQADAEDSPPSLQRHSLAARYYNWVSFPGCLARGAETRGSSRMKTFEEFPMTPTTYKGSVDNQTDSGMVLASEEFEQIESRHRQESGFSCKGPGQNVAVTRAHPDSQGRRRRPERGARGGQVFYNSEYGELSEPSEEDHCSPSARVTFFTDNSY

Data set [7] is described as follows: MRT (0 to t) in CD1(ICR) mouse at 1 mg/kg, iv by LC-MS/MS analysis. To be noted: in vivo. It counts as ADME, organism-based.
The target of data set [8] is Vascular endothelial growth factor receptor 1 (Homo sapiens) (UniProt P17948). Kind of data set: Inhibition of recombinant human FLT1 at 200 nM using Ulight-TK peptide as substrate measured after 15 mins by LANCE method relative to control. An outline of the steps: as §1
The target in data set [9] is Hepatocyte growth factor receptor (Homo sapiens) (UniProt P08581). Put plainly: Inhibition of recombinant human c-MET at 200 nM using Ulight-CAGAGAIETDKEYYTVKD as substrate measured after 60 mins by LANCE method relative to control.
Hepatocyte growth factor receptor (Homo sapiens), sequence (P08581 whole entry): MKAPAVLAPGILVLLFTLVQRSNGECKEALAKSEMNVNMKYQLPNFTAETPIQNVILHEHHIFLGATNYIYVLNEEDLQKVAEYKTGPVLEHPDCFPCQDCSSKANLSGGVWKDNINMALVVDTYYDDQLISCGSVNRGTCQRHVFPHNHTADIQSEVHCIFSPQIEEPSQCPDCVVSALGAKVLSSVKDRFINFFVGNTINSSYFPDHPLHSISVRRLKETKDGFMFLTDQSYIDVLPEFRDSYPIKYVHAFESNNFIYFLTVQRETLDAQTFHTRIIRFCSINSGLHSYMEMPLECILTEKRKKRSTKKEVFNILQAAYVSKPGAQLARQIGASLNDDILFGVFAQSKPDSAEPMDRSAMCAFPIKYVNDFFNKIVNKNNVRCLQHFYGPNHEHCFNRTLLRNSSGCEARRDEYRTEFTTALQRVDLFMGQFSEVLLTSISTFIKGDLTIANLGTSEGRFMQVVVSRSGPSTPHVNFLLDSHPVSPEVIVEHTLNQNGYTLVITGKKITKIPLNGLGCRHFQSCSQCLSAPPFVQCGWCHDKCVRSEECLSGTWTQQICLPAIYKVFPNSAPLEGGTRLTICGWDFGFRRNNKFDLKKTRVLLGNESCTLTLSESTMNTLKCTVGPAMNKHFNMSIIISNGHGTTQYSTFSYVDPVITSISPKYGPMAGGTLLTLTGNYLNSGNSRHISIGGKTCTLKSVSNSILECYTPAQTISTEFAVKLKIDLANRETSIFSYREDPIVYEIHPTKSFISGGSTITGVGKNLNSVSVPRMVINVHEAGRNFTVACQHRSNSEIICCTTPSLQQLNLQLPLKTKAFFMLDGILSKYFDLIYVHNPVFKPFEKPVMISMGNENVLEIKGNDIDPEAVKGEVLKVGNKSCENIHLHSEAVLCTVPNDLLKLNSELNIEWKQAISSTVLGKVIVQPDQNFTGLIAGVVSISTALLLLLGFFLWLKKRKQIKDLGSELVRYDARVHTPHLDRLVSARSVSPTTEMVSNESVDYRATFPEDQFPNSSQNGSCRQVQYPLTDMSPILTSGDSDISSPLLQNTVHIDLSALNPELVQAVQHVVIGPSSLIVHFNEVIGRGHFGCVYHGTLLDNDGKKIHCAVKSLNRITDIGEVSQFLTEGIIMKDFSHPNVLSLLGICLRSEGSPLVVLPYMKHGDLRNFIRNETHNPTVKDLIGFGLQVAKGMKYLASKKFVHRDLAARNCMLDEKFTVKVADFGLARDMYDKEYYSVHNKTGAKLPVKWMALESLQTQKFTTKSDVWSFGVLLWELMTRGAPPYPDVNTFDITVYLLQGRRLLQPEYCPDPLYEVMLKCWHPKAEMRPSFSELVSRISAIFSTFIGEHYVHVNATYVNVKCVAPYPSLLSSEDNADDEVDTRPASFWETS
The target in data set [10] is Mitogen-activated protein kinase 8 (Homo sapiens) (UniProt P45983). Put plainly: Inhibition of recombinant human JNK1 at 200 nM using Ulight-CFFKNIVTPRTPPPSQGK-amide as substrate measured after 60 mins by LANCE method relative to control. An outline of the steps: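 Part of an 85-kinase selectivity panel run by a contract lab, with the test compound at 20 nM and at 200 nM. Each human recombinant kinase's phosphorylation of its peptide substrate was measured following the JAK assay method. Activity is given as percent inhibition.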
Mitogen-activated protein kinase 8 (Homo sapiens), sequence (P45983 whole entry): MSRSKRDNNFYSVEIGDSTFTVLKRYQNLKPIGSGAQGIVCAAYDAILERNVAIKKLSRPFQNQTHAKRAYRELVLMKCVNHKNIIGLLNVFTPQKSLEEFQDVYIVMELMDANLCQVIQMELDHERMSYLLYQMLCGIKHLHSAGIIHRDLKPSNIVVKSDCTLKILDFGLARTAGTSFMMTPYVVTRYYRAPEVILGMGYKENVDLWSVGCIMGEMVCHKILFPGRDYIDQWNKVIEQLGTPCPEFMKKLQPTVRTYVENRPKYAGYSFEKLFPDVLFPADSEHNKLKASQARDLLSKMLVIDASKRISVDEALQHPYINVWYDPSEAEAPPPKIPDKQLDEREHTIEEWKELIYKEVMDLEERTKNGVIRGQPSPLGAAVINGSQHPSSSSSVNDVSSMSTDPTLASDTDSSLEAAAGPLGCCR

For data set [11], the species on record is Homo sapiens. Kind of data set: Inhibition of recombinant human PKA at 20 nM using Ulight-RRRSLLE peptide as substrate measured after 10 mins by LANCE assay relative to control.

Ribosomal protein S6 kinase alpha-4 (Homo sapiens), sequence (O75676 whole entry, looked up): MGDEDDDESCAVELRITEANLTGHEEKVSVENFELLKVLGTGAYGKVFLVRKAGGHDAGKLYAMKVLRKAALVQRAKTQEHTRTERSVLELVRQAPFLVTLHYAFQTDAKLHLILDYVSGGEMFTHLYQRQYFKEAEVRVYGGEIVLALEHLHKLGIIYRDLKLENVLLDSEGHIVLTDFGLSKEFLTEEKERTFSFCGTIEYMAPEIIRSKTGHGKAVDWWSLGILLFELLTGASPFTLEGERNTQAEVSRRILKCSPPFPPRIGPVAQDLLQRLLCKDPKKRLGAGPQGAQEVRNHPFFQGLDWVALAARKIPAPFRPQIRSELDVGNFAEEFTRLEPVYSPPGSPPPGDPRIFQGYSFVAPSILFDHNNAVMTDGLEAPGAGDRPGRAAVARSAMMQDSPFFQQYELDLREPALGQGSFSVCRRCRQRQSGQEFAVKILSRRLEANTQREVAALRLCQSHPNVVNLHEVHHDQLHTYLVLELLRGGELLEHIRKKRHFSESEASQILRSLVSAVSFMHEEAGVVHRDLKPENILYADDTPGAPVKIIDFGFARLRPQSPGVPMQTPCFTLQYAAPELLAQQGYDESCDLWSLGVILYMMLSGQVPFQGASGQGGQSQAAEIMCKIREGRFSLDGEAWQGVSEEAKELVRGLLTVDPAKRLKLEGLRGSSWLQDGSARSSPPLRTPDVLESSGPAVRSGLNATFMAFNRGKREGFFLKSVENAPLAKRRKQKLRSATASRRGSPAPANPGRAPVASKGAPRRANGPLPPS

With `O=C(CCCCCn1cc(Nc2ncc(Cl)c(Nc3ccc(Cl)cc3)n2)cn1)NO`, the inhibition in data set [1] is -1%; in data set [3] it was -2%; in data set [4] it was 9%; in [5] it was -3%; in data set [6], 38%; in data set [8], 61%. Further, the inhibition is 37% in data set [9], 13% in [10] and -10% in data set [11]. In addition, the MRT last stood at 21.6 min in data set [2] and 16.2 min in [7].
